Data from ChEMBL document CHEMBL1134118, “Inhibition of serine proteases: activity of 1,3-diazetidine-2,4-diones” (Bioorg Med Chem Lett, 2001).
Active and inactive are the calls of the source. The rule behind the calls is not given here.

Experiments:
[1] = molecular target: T1, Cathepsin G (Homo sapiens, UniProt P08311); assay: Compound was evaluated for its inhibitory activity against human cathepsin G
T1 sequence (P08311 whole entry): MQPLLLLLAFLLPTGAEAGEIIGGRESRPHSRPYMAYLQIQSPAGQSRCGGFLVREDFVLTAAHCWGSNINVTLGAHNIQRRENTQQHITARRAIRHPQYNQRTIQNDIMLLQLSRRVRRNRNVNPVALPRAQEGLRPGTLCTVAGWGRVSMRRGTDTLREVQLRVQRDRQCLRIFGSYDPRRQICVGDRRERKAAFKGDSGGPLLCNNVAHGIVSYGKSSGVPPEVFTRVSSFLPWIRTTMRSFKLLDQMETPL

[2] = molecular target: T2, Neutrophil elastase (Homo sapiens, UniProt P08246); assay: Compound was evaluated for its inhibitory activity against human neutrophil elastase
T2 sequence (P08246 whole entry): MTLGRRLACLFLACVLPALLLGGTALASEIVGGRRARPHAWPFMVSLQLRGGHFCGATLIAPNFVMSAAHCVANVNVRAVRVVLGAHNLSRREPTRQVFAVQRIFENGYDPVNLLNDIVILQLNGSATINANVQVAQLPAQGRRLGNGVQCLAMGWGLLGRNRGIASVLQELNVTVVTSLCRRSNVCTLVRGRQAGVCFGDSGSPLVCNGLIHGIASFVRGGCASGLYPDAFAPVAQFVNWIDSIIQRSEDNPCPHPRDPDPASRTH
How it was run: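 Purified human neutrophil elastase with chromogenic substrate N-succinyl-Ala-Ala-Val-pNA. Buffer 50 mM Tris-HCl pH 8.0 containing 2 mM CaCl2.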

[3] = molecular target: T3, Plasminogen (Homo sapiens, UniProt P00747); assay: Compound was evaluated for its inhibitory activity against human plasmin
How it was run: (§1)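 Purified human plasmin assayed with chromogenic substrate Chromozym PL. Buffer 50 mM Tris-HCl pH 7.5 containing 50 mM NaCl.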

[4] = molecular target: T4, Chymase (Homo sapiens, UniProt P23946); assay: Compound was evaluated for its inhibitory activity against human Serine protease chymase up to a concentration > 10000 nM; NA= not active
T4 sequence (P23946 whole entry): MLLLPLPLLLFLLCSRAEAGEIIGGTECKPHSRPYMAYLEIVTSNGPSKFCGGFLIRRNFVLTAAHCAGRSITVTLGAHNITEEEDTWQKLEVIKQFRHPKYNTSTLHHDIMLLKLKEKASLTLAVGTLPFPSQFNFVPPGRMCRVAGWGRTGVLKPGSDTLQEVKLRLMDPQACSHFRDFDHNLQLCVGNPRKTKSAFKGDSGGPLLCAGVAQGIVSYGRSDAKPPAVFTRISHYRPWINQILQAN
How it was run: (§2)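 Purified human chymase preincubated with inhibitor (DMSO solution) for 30 min at 37 °C in 0.1 M Tris–HCl pH 8.0 with 1.8 M NaCl. Reaction started with succinyl-Ala-Ala-Pro-Phe-p-nitroanilide. Absorbance at 405 nm read after 2 h at 37 °C. IC50 calculated from inhibition of p-nitroaniline formation at each concentration.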

[5] = molecular target: Prothrombin (Homo sapiens, UniProt P00734); assay: Compound was evaluated for its inhibitory activity against human thrombin
How it was run: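 Purified thrombin with a chromogenic substrate. Buffer 0.1 M Tris-HCl pH 8.0 containing 10 mM CaCl2 and 0.1 M NaCl.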

[6] = molecular target: T5, Serine protease 1 (Bos taurus, UniProt P00760); assay: Compound was evaluated for its inhibitory activity against bovine pancreatic trypsin
T5 sequence (P00760 whole entry): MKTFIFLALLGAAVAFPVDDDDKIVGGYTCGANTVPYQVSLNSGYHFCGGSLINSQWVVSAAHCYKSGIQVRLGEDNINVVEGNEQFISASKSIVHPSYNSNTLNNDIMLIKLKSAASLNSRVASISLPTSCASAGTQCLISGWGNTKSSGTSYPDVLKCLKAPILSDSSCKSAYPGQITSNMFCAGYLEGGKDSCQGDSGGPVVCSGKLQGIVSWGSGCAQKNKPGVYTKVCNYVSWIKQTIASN
How it was run: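 Purified trypsin with a chromogenic substrate. Buffer 50 mM Tris-HCl pH 8.0 containing 2 mM CaCl2.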

[7] = molecular target: T4, Chymase; assay: Compound was evaluated for its inhibitory activity against human Serine protease chymase; how it was run: as §2
[8] = Half life was determined; type: ADME; settings: sodium methoxide 10 mM in methanol, 21 °C
How it was run: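 Chemical stability: 1 μmol compound added to 1 mL of 10 mM sodium methoxide in methanol, stirred at 21 °C. Aliquots removed every 2 h and analysed by reverse-phase HPLC to give t1/2.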

[9] = molecular target: T3, Plasminogen; assay: Compound was evaluated for its inhibitory activity against human plasmin up to a concentration > 1000 nM; NA= not activity; settings: in the assay text read “> 10000 nM” for “> 1000 nM”; how it was run: as §1

T3 sequence (P00747 97-580 limits assumed): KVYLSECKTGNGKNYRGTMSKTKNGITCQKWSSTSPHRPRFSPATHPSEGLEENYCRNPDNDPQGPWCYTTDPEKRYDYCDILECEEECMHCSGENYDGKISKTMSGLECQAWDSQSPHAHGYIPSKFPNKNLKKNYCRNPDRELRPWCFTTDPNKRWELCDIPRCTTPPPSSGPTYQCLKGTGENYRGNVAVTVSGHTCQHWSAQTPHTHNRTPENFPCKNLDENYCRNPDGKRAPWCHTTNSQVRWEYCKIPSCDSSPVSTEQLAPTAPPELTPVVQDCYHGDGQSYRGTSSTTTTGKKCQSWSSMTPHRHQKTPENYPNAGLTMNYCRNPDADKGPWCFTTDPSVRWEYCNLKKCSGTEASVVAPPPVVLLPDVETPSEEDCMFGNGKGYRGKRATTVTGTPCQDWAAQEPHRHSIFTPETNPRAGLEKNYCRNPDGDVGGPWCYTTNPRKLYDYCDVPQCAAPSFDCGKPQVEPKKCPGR
T3 sequence (P00747 581-810 limits assumed): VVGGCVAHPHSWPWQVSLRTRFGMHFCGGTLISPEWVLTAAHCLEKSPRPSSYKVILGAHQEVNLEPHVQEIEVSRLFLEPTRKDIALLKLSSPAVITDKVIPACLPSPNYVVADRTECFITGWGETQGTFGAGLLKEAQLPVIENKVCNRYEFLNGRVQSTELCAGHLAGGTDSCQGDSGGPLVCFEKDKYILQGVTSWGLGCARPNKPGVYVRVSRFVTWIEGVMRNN

IC50 [2] [nM]	IC50 [5] [nM]	IC50 [6] [nM]	IC50 [7] [nM]	Compound	other results
58	5600	39000	–	CCN1C(=O)N(CC)C1=O	IC50 [1]: 740 nM; IC50 [3]: > 10000 nM; IC50 [4]: Not Active
–	–	–	2.3	COc1cccc(CN2C(=O)N(Cc3cccc(OC)c3)C2=O)c1	–
–	–	–	–	CCOC(=O)CN1C(=O)N(CC(=O)OCC)C1=O	IC50 [4]: Not Active
–	–	–	2	COc1ccc(CN2C(=O)N(Cc3ccc(OC)cc3)C2=O)cc1	–
–	–	–	0.85	O=C1N(Cc2ccc3c(c2)OCO3)C(=O)N1Cc1ccc2c(c1)OCO2	–
–	–	–	48	O=C1N(c2ccc3c(c2)OCO3)C(=O)N1c1ccc2c(c1)OCO2	–
100	72	39	4	O=C1N(Cc2ccccc2)C(=O)N1Cc1ccccc1	IC50 [3]: 2900 nM; half-life [8]: 570 min
230	2300	200	140	Cc1ccc(N2C(=O)N(c3ccc(C)cc3)C2=O)cc1	NA [9]: inactive
